Calls of active or inactive are those of the source. The calls are words filed in the database; no cut-off is given here.
Columns and labels:
Aorta [1] = assay: Vasodilatory activity in Wistar rat thoracic aorta assessed as relaxation of L-phenylephrine-induced contraction after 120 mins; format: functional, tissue-based; details: for EC50: 2 h
[2] = Induction of glucose-stimulated insulin release from rat INS-1E cells at 200 uM after 1 hr by coated charcoal immunoassay in presence of 11 mM glucose; format: functional
Summary of the method: (§1)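 INS-1E cells at passages 54–65 were kept in RPMI 1640 with 10% heat-inactivated FCS, pyruvate, 2-mercaptoethanol, glutamine and HEPES, and were seeded at 4 x 10^4 cells/cm2. After 48 h they were preincubated 1 h at 37 °C in KRBH with 0.5% BSA and 1 or 2 mM glucose. They were then exposed 1 h at 37 °C to glucose ± compound (100 or 200 µM). Secreted insulin was measured by RIA against a rat insulin standard. Data are mean ± SEM.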

liver (rat) = assay: Induction of nitric oxide release from Wistar rat liver homogenate at 200 uM after 45 mins by Griess method
[3] = Induction of glucose-stimulated insulin release from rat INS-1E cells at 200 uM after 1 hr by coated charcoal immunoassay in presence of 2 mM glucose relative to control; format: functional; summary of the method: as §1
[4] = Antiaggregatory activity in human platelet-rich plasma assessed as inhibition of collagen-induced aggregation at 300 uM pretreated 10 mins before addition of stimulus measured after 10 mins; format: functional
Summary of the method: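 Collagen-triggered aggregation in human platelet-rich plasma, by a method described in earlier work. Inhibition is taken relative to control samples. IC50 is obtained by nonlinear regression where it can be calculated. Otherwise percent inhibition is reported at the top concentration tried, 300 µM.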

[5] = Induction of glucose-stimulated insulin release from rat INS-1E cells at 100 uM after 1 hr by coated charcoal immunoassay in presence of 2 mM glucose relative to control; format: functional; summary of the method: as §1
[6] = (§2) Induction of glucose-stimulated insulin release from rat INS-1E cells at 200 uM after 1 hr by coated charcoal immunoassay in presence of 2 mM glucose; format: functional; summary of the method: as §1
Aorta [7] = assay: Vasodilatory activity in Wistar rat thoracic aorta assessed as relaxation of L-phenylephrine-induced contraction after 120 mins in presence of 1 uM sGC inhibitor ODQ; format: functional, tissue-based; details: for EC50: 2 h
[8] = Induction of NO release in phosphate buffered saline of pH 7.4 after 1 hr by Griess assay in presence of 5 mM L-cysteine; format: physicochemical; details: buffer, pH 7.4, 1 h
[9] = Induction of glucose-stimulated insulin release from rat INS-1E cells at 200 uM after 1 hr by coated charcoal immunoassay in presence of 5.6 mM glucose; format: functional; summary of the method: as §1
[10] = Induction of nitrite production in rat INS-1E cells assessed per well at 200 uM after 2 hrs by Griess method in presence of 2 mM glucose; format: functional
[11] = Induction of NO release in phosphate buffered saline of pH 7.4 after 1 hr by Griess assay in presence of 0.5 mM L-cysteine; format: physicochemical; details: buffer, pH 7.4, 1 h
[12] = Antiaggregatory activity in human platelet-rich plasma assessed as inhibition of collagen-induced aggregation pretreated 10 mins before addition of stimulus measured after 10 mins in presence of 50 uM ODQ; format: functional
INS-1E [13] = assay: Induction of glucose-stimulated insulin release from rat INS-1E cells at 200 uM after 1 hr by coated charcoal immunoassay in presence of up to 4 mM glucose; format: functional, cell-based; summary of the method: as §1
INS-1E [14] = assay: as §2; format: functional; summary of the method: as §1

EC50 (Aorta [1]) | EC50 (Aorta [7]) | Activity [8] | SMILES | Activity (Aorta [1]) | Activity [3] | inhibition at 300 µM [4] | Activity [5] | Activity [6] | Activity [9] | Activity [10] | Activity (INS-1E [13]) | Activity (INS-1E [14]) | other results
1600 nM | > 100000 nM | < 1% | CCCCNC(=O)NS(=O)(=O)c1ccc(OCCCO[N+](=O)[O-])cc1 | Dose-dependent effect | 2.38% | 1.1% | 1.86% | 2.18% | 4.62% | 3.88 nmol | – | – | Activity [2]: 5.79%; Activity (liver (rat)): Active
– | 900 nM | – | CCCCNC(=O)NS(=O)(=O)c1ccc(OCc2no[n+]([O-])c2C#N)cc1 | Dose-dependent effect | – | – | – | – | – | 10.33 nmol | Active | – | Activity [11]: 27.7%; IC50 [12]: 209000 nM
900 nM | 61000 nM | 4.3% | CCCCNC(=O)NS(=O)(=O)c1ccc(OCC(CO[N+](=O)[O-])O[N+](=O)[O-])cc1 (stereo not drawn) | Dose-dependent effect | – | 5.6% | – | 2.6% | 4.85% | 5.65 nmol | Active | – | Activity (liver (rat)): Active
– | – | – | N#Cc1c(COc2ccccc2)no[n+]1[O-] | – | – | – | – | – | – | – | – | inactive | –
– | – | – | O=[N+]([O-])OCC(COc1ccccc1)O[N+](=O)[O-] (stereo not drawn) | – | – | – | – | – | – | – | – | inactive | –
– | – | – | [O-][n+]1onc(COc2ccccc2)c1-c1ccccc1 | – | – | – | – | – | – | – | – | inactive | –
– | – | – | O=S(=O)(c1ccccc1)c1c(Oc2ccccc2)no[n+]1[O-] | – | – | – | – | – | – | – | – | inactive | –
740 nM | 57000 nM | 9.1% | CCCCNC(=O)NS(=O)(=O)c1ccc(OCc2no[n+]([O-])c2C(N)=O)cc1 | Dose-dependent effect | 1.94% | 5.2% | 1.46% | 2.12% | 4.19% | 3.47 nmol | – | – | Activity [2]: 4.92%
– | – | – | CCCCNC(=O)NS(=O)(=O)c1ccc(C)cc1 [TOLBUTAMIDE] | Dose-dependent effect | 2.97% | 6.4% | 2.22% | 2.76% | 4.98% | 3.2 nmol | Active | – | Activity [2]: 5.45%; Activity (Aorta [7]): inactive
– | – | – | O=[N+]([O-])OCCCOc1ccccc1 | – | – | – | – | – | – | – | – | inactive | –
2.4 nM | 220 nM | – | CCCCNC(=O)NS(=O)(=O)c1ccc(Oc2no[n+]([O-])c2S(=O)(=O)c2ccccc2)cc1 | Dose-dependent effect | 4.33% | – | 3.06% | – | – | 22.68 nmol | Active | – | Activity [11]: 32.1%; IC50 [12]: 34000 nM
– | – | – | NC(=O)c1c(COc2ccccc2)no[n+]1[O-] | – | – | – | – | – | – | – | – | inactive | –
2400 nM | > 100000 nM | < 1% | CCCCNC(=O)NS(=O)(=O)c1ccc(OCc2no[n+]([O-])c2-c2ccccc2)cc1 | Dose-dependent effect | 2.41% | 13% | 1.83% | – | – | 7.03 nmol | Active | – | –

Source: ChEMBL document CHEMBL2169768, “Synthesis and preliminary biological profile of new NO-donor tolbutamide analogues” (Bioorg Med Chem Lett, 2012)
